Measured values published in ChEMBL document CHEMBL3997811.
pEC50: −log10 of the molar value. The source made the active and inactive calls. The rule behind the calls is not given here.

Experiments:
[1] = tested on: Matrix protein 2 (Influenza A virus (A/Udorn/307/1972(H3N2))), P0DOF8 [S31N]; experiment: Inhibition of Influenza A virus amantadine-resistant M2 proton channel S31N mutant expressed in Xenopus laevis oocyte at 100 uM at pH 5.5 after 2 mins by two-electrode patch clamp assay relative to control
Outline: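 Xenopus laevis oocytes microinjected with RNA for AM2-WT or AM2-S31N; channel activated at pH 5.5; two-electrode voltage clamp current recorded after 2 min exposure to 100 μM compound; expressed as percent current inhibition; three repeats on different oocytes, mean reported.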

[2] = Antiviral activity against amantadine-resistant Influenza A virus A/California/07/2009 (H1N1) expressing M2 proton channel S31N mutant infected in MDCK cells harboring ST6Gal1 gene assessed as reduction in plaque formation at 10 uM measured after 2 days post infection by crystal violet staining based assay relative to control; type: functional; parameters: scale not given: the % may be the effect or the level left
Outline: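 ST6Gal I-expressing MDCK monolayers infected with ~100 pfu in DMEM/0.5% BSA, 1 h at 4 °C then 1 h at 37 °C; inoculum removed, PBS wash, overlay of DMEM with 1.2% Avicel and NAT (2.0 μg/mL) containing compound at 10 μM; 2-day incubation; plaque formation expressed as percent of DMSO control.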

[3] = (§1) Antiviral activity against amantadine-resistant Influenza A virus A/California/07/2009 (H1N1) expressing M2 proton channel S31N mutant infected in MDCK cells harboring ST6Gal1 gene assessed as reduction in plaque formation measured after 2 days post infection by crystal violet staining based; type: functional, cell-based
[4] = tested on: Influenza A virus (A/California/07/2009(H1N1)); experiment: as §1; type: functional, cell-based
Influenza A virus = experiment: Antiviral activity against multidrug-resistant Influenza A virus A/Switzerland/9715293/2013 (H3N2) expressing M2 proton channel S31N mutant infected in MDCK cells harboring ST6Gal1 gene assessed as reduction in plaque formation measured after 2 days post infection by crystal violet staining based; type: functional, cell-based
[5] = Antiviral activity against amantadine/oseltamivir-resistant Influenza A virus A/Washington/29/2009 (H1N1) expressing AM2-S31N/neuraminidase-H275Y mutant infected in MDCK cells harboring ST6Gal1 gene assessed as reduction in plaque formation measured after 2 days post infection by crystal violet staining based; type: functional, cell-based
[6] = tested on: Influenza A virus (A/California/07/2009(H1N1)); experiment: as §1, with “formation up to 30 uM” for “formation”; type: functional, cell-based

Row | Structure (SMILES) | inhibition [1] [%] | Activity [2] [%] | pEC50 [3] | Activity [4] | pEC50 (Influenza A virus) | pEC50 [5] | Activity [6]
1 | c1cncc(-c2cc(CNC34CC5CC(CC(C5)C3)C4)no2)c1 | 53 | 105.5 |  |  |  |  | 
2 | CN(C)c1ccc(-c2cc(CNC34CC5CC(CC(C5)C3)C4)no2)cc1 | 83.2 | 35.7 |  |  |  |  | 
3 | COc1ccc(-c2cc(CNC34CC5CC(CC(C5)C3)C4)no2)cn1 | 58 | 21.7 |  |  |  |  | 
4 | FC(F)(F)Oc1cccc(-c2cc(CNC34CC5CC(CC(C5)C3)C4)no2)c1 | 56.7 | 72.7 |  |  |  |  | 
5 | COC(=O)c1ccc(-c2cc(CNC34CC5CC(CC(C5)C3)C4)no2)cc1 | 73.6 | 24.1 |  |  |  |  | 
6 | COc1ccccc1-c1cc(CNC23CC4CC(CC(C4)C2)C3)no1 | 51.8 | 62.1 |  |  |  |  | 
7 | OC12CC3CC(C1)CC(NCc1cc(-c4ccccc4Cl)on1)(C3)C2 | 87.1 | 8.3 | 6.05 | Dose-dependent effect |  |  | 
8 | Clc1cc(-c2cc(CNC34CC5CC(CC(C5)C3)C4)no2)cs1 | 87.9 | 10.9 |  |  |  |  | 
9 | Clc1cc(-c2cc(CNC34CC5CC(CC(C5)C3)C4)no2)c(Cl)s1 | 87.7 | 10.1 |  |  |  |  | 
10 | c1ccc(-c2cc(CNC34CC5CC(CC(C5)C3)C4)no2)cc1 |  | 13.5 | 6.52 | Dose-dependent effect |  |  | 
11 | c1ccc(-c2ccc(-c3cc(CNC45CC6CC(CC(C6)C4)C5)no3)cc2)cc1 | 45.6 | 36 |  |  |  |  | 
12 | CSc1ccccc1-c1cc(CNC23CC4CC(CC(O)(C4)C2)C3)no1 | 90.6 | 9.2 | 5.92 | Dose-dependent effect |  |  | 
13 | CS(=O)(=O)c1ccccc1-c1cc(CNC23CC4CC(CC(C4)C2)C3)no1 | 9.8 | 110 |  |  |  |  | 
14 | N#Cc1ccc(-c2cc(CNC34CC5CC(CC(C5)C3)C4)no2)cc1 | 72.2 | 28 |  |  |  |  | 
15 | COc1sccc1-c1cc(CNC23CC4CC(CC(C4)C2)C3)no1 | 94.2 | 7.2 |  |  |  |  | 
16 | Clc1ccc(-c2cc(CNC34CC5CC(CC(C5)C3)C4)no2)s1 | 78.8 | 0 |  | Dose-dependent effect | 6.70 | 6.70 | 
17 | CSc1cccc(-c2cc(CNC34CC5CC(CC(C5)C3)C4)no2)c1 | 69.6 | 56.3 |  |  |  |  | 
18 | c1ccc2c(-c3cc(CNC45CC6CC(CC(C6)C4)C5)no3)cccc2c1 | 56.8 | 36.1 |  |  |  |  | 
19 | Oc1ccccc1-c1cc(CNC23CC4CC(CC(C4)C2)C3)no1 | 71.5 | 3.4 | 6.30 | Dose-dependent effect |  |  | 
20 | OC12CC3CC(C1)CC(NCc1cc(-c4cc(Cl)sc4Cl)on1)(C3)C2 | 89.9 | 13.7 |  |  |  |  | inactive
21 | NC(=O)c1ccc(-c2cc(CNC34CC5CC(CC(C5)C3)C4)no2)cc1 | 47.4 | 57.1 |  |  |  |  | 
